Results published in PMC9075791 (RSC Advances, 2019).

Experiments:
[1] = biological target: Muscarinic M3 receptor (Homo sapiens, UniProt P20309); assay: DMR desensitization assay, M3; assay type: cell-based; conditions: HT-29 cells; active compounds at concentrations above 50 μM
[2] = Cell-free aggregation assay; assay type: physicochemical; conditions: for Detected CAC: critical aggregation concentration, 1× HBSS, 20 mM HEPES, pH 7.2; for aggregator / non-aggregator in aggregation assay: real time dose responses
Summary of the method: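 Assay buffer (1× HBSS, 20 mM HEPES, pH 7.2) was equilibrated in wells of the RWG reader for 1 h. After a 2 min baseline, a compound dilution series (from DMSO stocks, maximum 1‰ final DMSO) was added and wavelength shift was recorded for 1 h. A DMSO range set the background. Responses at a fixed time were plotted against concentration to give the CAC. Each assay was run at least three times.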

[3] = tested on: HT-29 cells; assay: DMR agonism assay; assay type: cell-based, Human
Summary of the method: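 HT-29 cells were grown in McCoy's 5A with 10% FBS at 37 °C/5% CO2. They were seeded on RWG biosensor plates for ~24 h to form a monolayer, washed, and held 1 h in HBSS/20 mM HEPES pH 7.2, or in the same buffer with tween-80 for detergent runs. After a 2 min baseline, test compound was added and DMR was monitored for 1 h. The background-corrected maximal amplitude was used. Two independent runs, each at least in duplicate (n = 4).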

[4] = cited from earlier work

Sequence of Muscarinic M3 receptor (P20309 whole entry): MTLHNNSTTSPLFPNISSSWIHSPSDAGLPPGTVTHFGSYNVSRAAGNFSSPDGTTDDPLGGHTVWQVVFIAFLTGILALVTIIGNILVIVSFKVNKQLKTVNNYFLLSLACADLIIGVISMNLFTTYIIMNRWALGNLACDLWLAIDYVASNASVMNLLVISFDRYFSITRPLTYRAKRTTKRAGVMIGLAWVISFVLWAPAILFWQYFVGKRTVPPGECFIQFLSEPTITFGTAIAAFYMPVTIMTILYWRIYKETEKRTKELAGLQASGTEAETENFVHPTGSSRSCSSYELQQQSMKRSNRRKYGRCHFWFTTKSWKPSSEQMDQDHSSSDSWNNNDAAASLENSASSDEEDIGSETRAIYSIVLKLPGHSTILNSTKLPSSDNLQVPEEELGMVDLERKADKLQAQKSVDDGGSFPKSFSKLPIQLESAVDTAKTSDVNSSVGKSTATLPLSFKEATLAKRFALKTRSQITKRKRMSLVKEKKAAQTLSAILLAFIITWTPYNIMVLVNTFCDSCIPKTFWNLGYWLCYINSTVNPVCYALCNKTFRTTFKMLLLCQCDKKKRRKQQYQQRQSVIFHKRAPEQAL

Compound	inhibition of the DMR response of acetylcholine against muscarinic M3 receptor [1]	Detected CAC [2]	aggregator / non-aggregator in aggregation assay [2]	DMR response (in words) ([3]; to its solubility limit)	Literature CAC detected by DLS [4]	DMR response ([3]; at 100 μM)
COc1cc(/C=C/C(=O)CC(=O)/C=C/c2ccc(O)c(OC)c2)ccc1O [Curcumin]	did not inhibit	9.6 µM	aggregator	barely triggered any cellular mass redistributions	17 ([ref. 16]) μM	–
O=c1c(-c2ccc(O)cc2)coc2cc(O)cc(O)c12 [Genistein]	–	42.8 µM	–	–	<75 ([ref. 12]) μM	–
O=c1cc(-c2ccc(O)c(O)c2)oc2cc(O)cc(O)c12 [Luteolin]	–	1.6 µM	–	–	<50 ([ref. 12]) μM	–
O=C(O)c1cccnc1 [Nicotinic acid]	–	–	non-aggregator	–	–	–
COc1cc(O)c2c(c1)C(=O)c1cc(C)cc(O)c1C2=O [Physcion]	–	Undetected	–	–	0.32 ([ref. 16]) μM	–
O=c1c(O)c(-c2ccc(O)c(O)c2)oc2cc(O)cc(O)c12 [Quercetin]	false inhibited	5.7 µM	–	–	–	less than 100 pm
COc1cc(C2Oc3cc([C@H]4Oc5cc(O)cc(O)c5C(=O)[C@@H]4O)ccc3OC2CO)ccc1O (some centres unmarked) [Silybin]	–	25.2 µM	–	–	0.47 ([ref. 16]) μM	–
